Source: ChEMBL document CHEMBL2412964, “Discovery of novel tetrahydro-pyrazolo [4,3-c] pyridines for the treatment of neuropathic pain: synthesis and neuropharmacology” (Eur J Med Chem, 2013)

Tests used:
[1] = test system: Rattus norvegicus; assay: Antinociceptive activity in Wistar rat chronic constriction injury model assessed as reversal of cold allodynia at 100 mg/kg, ip after 60 mins (reference value: 6.3 +/- 1.9%); assay type: functional; details: route intraperitoneal
[2] = test system: Rattus norvegicus; assay: Antinociceptive activity in Wistar rat partial sciatic nerve ligation model assessed as reversal of cold allodynia at 100 mg/kg, ip after 120 mins (reference value: 1.5 +/- 0.5%); assay type: functional; details: route intraperitoneal
[3] = test system: Rattus norvegicus; assay: Antinociceptive activity in Wistar rat partial sciatic nerve ligation model assessed as reversal of mechanical allodynia at 100 mg/kg, ip after 120 mins (reference value: 2.9 +/- 0.3%); assay type: functional; details: route intraperitoneal
[4] = test system: Rattus norvegicus; assay: Antinociceptive activity in Wistar rat chronic constriction injury model assessed as reversal of tactile allodynia at 100 mg/kg, ip after 120 mins (reference value: 4.1 +/- 2.1%); assay type: functional; details: route intraperitoneal
[5] = test system: Rattus norvegicus; assay: Antinociceptive activity in Wistar rat partial sciatic nerve ligation model assessed as reversal of spontaneous pain response at 100 mg/kg, ip after 120 mins (reference value: 1.2 +/- 0.1%); assay type: functional; details: route intraperitoneal
[6] = test system: Rattus norvegicus; assay: Antinociceptive activity in Wistar rat chronic constriction injury model assessed as reversal of tactile allodynia at 100 mg/kg, ip after 30 mins (reference value: 3.4 +/- 0.8%); assay type: functional; details: route intraperitoneal
[7] = test system: Rattus norvegicus; assay: Antinociceptive activity in Wistar rat chronic constriction injury model assessed as reversal of cold allodynia at 100 mg/kg, ip after 120 mins (reference value: 5.4 +/- 1.9%); assay type: functional; details: route intraperitoneal
[8] = test system: Rattus norvegicus; assay: Antinociceptive activity in Wistar rat chronic constriction injury model assessed as reversal of cold allodynia at 100 mg/kg, ip after 30 mins (reference value: 0.6 +/- 2.7%); assay type: functional; details: route intraperitoneal
[9] = test system: Rattus norvegicus; assay: Antinociceptive activity in Wistar rat chronic constriction injury model assessed as reversal of mechanical allodynia at 100 mg/kg, ip after 120 mins (reference value: 5.3 +/- 0.5%); assay type: functional; details: route intraperitoneal
[10] = test system: Rattus norvegicus; assay: Antinociceptive activity in Wistar rat chronic constriction injury model assessed as reversal of spontaneous pain response at 100 mg/kg, ip after 60 mins (reference value: 4.6 +/- 0.6%); assay type: functional; details: route intraperitoneal
[11] = test system: Rattus norvegicus; assay: Antinociceptive activity in Wistar rat partial sciatic nerve ligation model assessed as reversal of mechanical allodynia at 100 mg/kg, ip after 30 mins (reference value: 2.9 +/- 0.3%); assay type: functional; details: route intraperitoneal
[12] = test system: Rattus norvegicus; assay: Antinociceptive activity in Wistar rat chronic constriction injury model assessed as reversal of mechanical allodynia at 100 mg/kg, ip after 30 mins (reference value: 4.7 +/- 2.1%); assay type: functional; details: route intraperitoneal
[13] = test system: Mus musculus; assay: Antinociceptive activity in Swiss albino mouse assessed as inhibition of formalin-induced flinching at 100 mg/kg administered 30 mins prior to test measured for 10 to 30 mins relative to control; assay type: functional
[14] = test system: Rattus norvegicus; assay: Antinociceptive activity in Wistar rat partial sciatic nerve ligation model assessed as reversal of cold allodynia at 100 mg/kg, ip after 60 mins (reference value: 2.5 +/- 0.3%); assay type: functional; details: route intraperitoneal
[15] = test system: Mus musculus; assay: Antinociceptive activity in Swiss albino mouse assessed as inhibition of formalin-induced flinching at 100 mg/kg administered 30 mins prior to test measured up to 5 mins relative to control; assay type: functional
[16] = test system: Rattus norvegicus; assay: Antinociceptive activity in Wistar rat chronic constriction injury model assessed as reversal of spontaneous pain response at 100 mg/kg, ip after 120 mins (reference value: 4.5 +/- 0.2%); assay type: functional; details: route intraperitoneal
[17] = test system: Mus musculus; assay: Antinociceptive activity in Swiss albino mouse assessed as inhibition of acetic acid-induced writhing at 100 mg/kg administered 30 mins prior to acetic acid-challenge measured for 30 mins relative to control; assay type: functional
In short: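 Swiss albino mice (20–25 g, either sex); writhing induced by i.p. 0.1 mL of 2.0% v/v acetic acid given half an hour after test compound dosing.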

[18] = test system: Rattus norvegicus; assay: Antinociceptive activity in Wistar rat partial sciatic nerve ligation model assessed as reversal of cold allodynia at 100 mg/kg, ip after 30 mins (reference value: 4.1 +/- 1.0%); assay type: functional; details: route intraperitoneal
[19] = test system: Rattus norvegicus; assay: Antinociceptive activity in Wistar rat partial sciatic nerve ligation model assessed as reversal of tactile allodynia at 100 mg/kg, ip after 60 mins (reference value: 12.5 +/- 1.2%); assay type: functional; details: route intraperitoneal
[20] = species on record: Mus musculus; assay: Neurotoxicity in Swiss albino mouse assessed as minimal motor impairment after 0.5 hrs by rotarod test; assay type: toxicity, organism-based; details: in vivo
In short: (§1)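 Mice, either sex, 20-25 g, dosed at 30, 100 and 300 mg/kg. Minimal motor impairment was scored on the rotarod at 0.5 and 4.0 h. Value reported is the minimum dose showing the effect in half or more of three mice per group.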

[21] = test system: Rattus norvegicus; assay: Antinociceptive activity in Wistar rat partial sciatic nerve ligation model assessed as reversal of spontaneous pain response at 100 mg/kg, ip after 30 mins (reference value: 3.2 +/- 0.3%); assay type: functional; details: route intraperitoneal
[22] = test system: Rattus norvegicus; assay: Antinociceptive activity in Wistar rat partial sciatic nerve ligation model assessed as reversal of spontaneous pain response at 100 mg/kg, ip after 60 mins (reference value: 2.9 +/- 0.3%); assay type: functional; details: route intraperitoneal
[23] = test system: Rattus norvegicus; assay: Antinociceptive activity in Wistar rat chronic constriction injury model assessed as reversal of mechanical allodynia at 100 mg/kg, ip after 60 mins (reference value: 4.9 +/- 1.0%); assay type: functional; details: route intraperitoneal
[24] = test system: Rattus norvegicus; assay: Antinociceptive activity in Wistar rat partial sciatic nerve ligation model assessed as reversal of tactile allodynia at 100 mg/kg, ip after 120 mins relative to control; assay type: functional; details: route intraperitoneal
[25] = species on record: Mus musculus; assay: Neurotoxicity in Swiss albino mouse assessed as minimal motor impairment after 4 hrs by rotarod test; assay type: toxicity, organism-based; details: in vivo; in short: as §1
[26] = test system: Rattus norvegicus; assay: Antinociceptive activity in Wistar rat partial sciatic nerve ligation model assessed as reversal of mechanical allodynia at 100 mg/kg, ip after 60 mins (reference value: 2.8 +/- 0.3%); assay type: functional; details: route intraperitoneal
[27] = test system: Rattus norvegicus; assay: Antinociceptive activity in Wistar rat chronic constriction injury model assessed as reversal of tactile allodynia at 100 mg/kg, ip after 60 mins (reference value: 1.3 +/- 0.3%); assay type: functional; details: route intraperitoneal
[28] = test system: Rattus norvegicus; assay: Antinociceptive activity in Wistar rat partial sciatic nerve ligation model assessed as reversal of tactile allodynia at 100 mg/kg, ip after 30 mins (reference value: 7.7 +/- 0.7%); assay type: functional; details: route intraperitoneal
[29] = test system: Rattus norvegicus; assay: Antinociceptive activity in Wistar rat chronic constriction injury model assessed as reversal of spontaneous pain response at 100 mg/kg, ip after 30 mins (reference value: 8.9 +/- 4.6%); assay type: functional; details: route intraperitoneal
[30] = test system: Mus musculus; assay: Neurotoxicity in Swiss albino mouse assessed as minimal motor impairment at 300 mg/kg after 0.5 hrs by rotarod test; assay type: toxicity, organism-based; set-up: dose 300 mg/kg; details: in vivo
In short: (§2)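 Swiss albino mice of either sex, 20-25 g, dosed at 30, 100 and 300 mg/kg, three per group. Minimal motor impairment scored by rotarod at 0.5 and 4.0 h after dosing. Reported value is the lowest dose giving impairment in half or more of the mice.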

[31] = test system: Mus musculus; assay: Neurotoxicity in Swiss albino mouse assessed as minimal motor impairment at 300 mg/kg after 4 hrs by rotarod test; assay type: toxicity, organism-based; set-up: dose 300 mg/kg; details: in vivo; in short: as §2

SMILES	Activity [1] [%]	Activity [2] [%]	Activity [3] [%]	Activity [4] [%]	Activity [5] [%]	Activity [6] [%]	Activity [7] [%]	Activity [8] [%]	Activity [9] [%]	Activity [10] [%]	Activity [11] [%]	Activity [12] [%]	inhibition in vivo at 100 mg/kg [13] [%]	Activity [14] [%]	inhibition in vivo at 100 mg/kg [15] [%]	Activity [16] [%]	inhibition in vivo at 100 mg/kg [17] [%]	Activity [18] [%]	Activity [19] [%]	Activity [21] [%]	also measured
CCN1CCc2c(c(C)nn2C(=O)Nc2ccc(C)cc2C)C1	37.3	38.7	18.7	66.1	5.9	17.2	41.8	54.4	65	67.5	63.3	70.8	16.3	14.3	7	64.4	56.1	60.4	41.9	40.7	MLD [20]: 300 mg/kg; Activity [22]: 34.4%; Activity [23]: 57.5%; Activity [24]: 30.2%; MLD [25]: 300 mg/kg; Activity [26]: 50.5%; Activity [27]: 56.6%; Activity [28]: 53.3%; Activity [29]: 72.9%
CCN1CCc2c(c(C)nn2C(=O)Nc2cccc(C(F)(F)F)c2)C1	13.7	20.9	10.6	11.8	13.8	4.41	7	12.1	21.8	15.2	15.6	13.4	23.1	15.7	4.4	12.5	56.1	30.2	11.1	20.7	Activity [30]: Non-toxic; Activity [22]: 10.2%; Activity [23]: 20.5%; Activity [31]: Non-toxic; Activity [24]: 11.1%; Activity [26]: 11.1%; Activity [27]: 11.8%; Activity [28]: 69.7%; Activity [29]: 13.3%
CCN1CCc2c(c(C)nn2C(=O)Nc2cc(C)ccc2F)C1	21.2	7.9	18.2	13.7	17.3	6.6	2.8	15	14.3	11	44.8	35.7	15	16	5.2	51.8	10.5	13	15.1	57.6	Activity [30]: Non-toxic; Activity [22]: 26.6%; Activity [23]: 42.9%; Activity [31]: Non-toxic; Activity [24]: 3.5%; Activity [26]: 40.2%; Activity [27]: 9.9%; Activity [28]: 20.2%; Activity [29]: 15%
